Results: the RNAGym collection of RNA variant scans (doi:10.1126/science.aae0568)
This sample holds only a part of the variants without activity.

B1: tRNA (parent)
chain: GUUCCGUUGGCGUAAUGGUAACGCGUCUCCCUCCUAAGGAGAAGACUGCGGGUUCGAGUCCCGUACGGAACG

Variants of: B1
Assay: yeast fitness relative to wild type (ratio to wild type); higher = fitter; tRNA-Arg(CCU), competitive growth, 37 C, YPD
In short: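 Variants of the tRNA-Arg(CCU) gene were chemically synthesised with a 3% per-site mutation rate across 69 sites and placed at the native genomic locus in Saccharomyces cerevisiae. Six parallel replicates of the pooled strains were competed in YPD at 37°C for 24 hours, and gene amplicons from the start and end populations were read by 100-nucleotide paired-end sequencing. Darwinian fitness relative to wild type was derived from changes in genotype frequencies. Genotypes required ≥ 100 starting reads, and estimates < 0.5 were set to 0.5.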

| Variant | yeast fitness |
| --- | --- |
| C5U A36G C49U A69C | ≤ 0.5 |
| C5U A15G G17C C66U | ≤ 0.5 |
| C5U A14G C22A | ≤ 0.5 |
| C5U A14G C22U | ≤ 0.5 |
| C5U A14U G48A C66U | ≤ 0.5 |
| C5U A15U G23C A45U C62A | ≤ 0.5 |
| C5U A15U U35C A45C | ≤ 0.5 |
| C5U A14U C24G | ≤ 0.5 |
| C5U A37C A40C G51A C55A G58A | 0.529 |
| C5U A15U C29U C31U C34U C66A | ≤ 0.5 |
| C5U A14G U28C U64C | ≤ 0.5 |
| C5U A20C C22U A36G G52C | ≤ 0.5 |
| C5U A15C G18A U35C A42G C49A | 0.586 |
| C5U A20G C61U | 0.711 |
| C5U A14G U16A C30U | ≤ 0.5 |
| C5U A20U C24U C27U A45G | ≤ 0.5 |
| C5U A21U A57U A65U | ≤ 0.5 |
| C5U A15G A20C U26C G41C G67C | 0.593 |
| C5U A14C C46G | 0.561 |
| C5U A14C C46A | 0.548 |
| C5U A20U G23C C31U U54C | ≤ 0.5 |
| C5U A36G A65G A70C | ≤ 0.5 |
| C5U A15C G18A G23A U35C A42G C49A | ≤ 0.5 |
| C5U A14U C27G | ≤ 0.5 |

| Variant | yeast fitness |
| --- | --- |
| C5U A14G A45G A69C | ≤ 0.5 |
| C5U A20C G58A | ≤ 0.5 |
| C5U A15U C27G | ≤ 0.5 |
| C5U A14G G50C C55U A57G G68A | ≤ 0.5 |
| C5U A20G A21G C31U | ≤ 0.5 |
| C5U A14C A42G A65C | ≤ 0.5 |
| C5U A20U U26A G52A | ≤ 0.5 |
| C5U A15G C22G G41A A45U U47A C62U | ≤ 0.5 |
| C5U A20U U26A C34U C49A A57C C62U | ≤ 0.5 |
| C5U A36C | 0.69 |
| C5U A36G | 1 |
| C5U A36U | 0.632 |
| C5U A20U C55G G68A | ≤ 0.5 |
| C5U A14U C49G A65U | ≤ 0.5 |
| C5U A20C U26G C30U C49U C66G | ≤ 0.5 |
| C5U A15C U32A G52C C62G U64C | ≤ 0.5 |
| C5U A20C G44C | 0.573 |
| C5U A21G A45G | 0.638 |
| C5U A21U C33U G50A U59C | ≤ 0.5 |
| C5U A21C G23A C49A G52A G56C A57C | 0.508 |
| C5U A15U C55A | ≤ 0.5 |
| C5U A20U G67A | 0.882 |
| C5U A20U C60A | ≤ 0.5 |
| C5U A15C C27U C29U A57C | ≤ 0.5 |

| Variant | yeast fitness |
| --- | --- |
| C5U A20G C31G U47C G48C | ≤ 0.5 |
| C5U A14U C55G A65G | 0.566 |
| C5U A14C G68C | ≤ 0.5 |
| C5U A14U U19C G48A C66U | ≤ 0.5 |
| C5U A21G C24A A42C | ≤ 0.5 |
| C5U A21G G67A | 0.629 |
| C5U A14C C34G A37U A40U | ≤ 0.5 |
| C5U A14C G52C A65U | ≤ 0.5 |
| C5U A20U U26A A65C G67C | ≤ 0.5 |
| C5U A20G U32G C33G C55U | ≤ 0.5 |
| C5U A20C C66A | 0.51 |
| C5U A20C C66U | 0.616 |
| C5U A21G U26A | 0.738 |
| C5U A36G G51C | ≤ 0.5 |
| C5U A36U G67A | ≤ 0.5 |
| C5U A15C C29U G58C | ≤ 0.5 |
| C5U A14U A15C | 0.727 |
| C5U A14C C24U A36G A70U | ≤ 0.5 |
| C5U A15G C46G | 0.892 |
| C5U A20G A43G A65U | ≤ 0.5 |
| C5U A21U C30G C33U C66A | ≤ 0.5 |
| C5U A21U A57U C60A G68C | 0.566 |
| C5U A20G C49G G52A A57C | ≤ 0.5 |
| C5U A20G C46G C49G | ≤ 0.5 |

| Variant | yeast fitness |
| --- | --- |
| C5U A20G | 0.904 |
| C5U A20C | 1.1 |
| C5U A15C G23C G56A | ≤ 0.5 |
| C5U A21G U28C A36G A69G | 0.599 |
| C5U A21U U32A A40U C60G | 0.694 |
| C5U A20G G44C | 0.764 |
| C5U A14G A43G | 0.553 |
| C5U A15C U32A U47C | ≤ 0.5 |
| C5U A15G A20U A42G G63A | ≤ 0.5 |
| C5U A15U | 0.671 |
| C5U A14G U26C C30U A42C C61U | ≤ 0.5 |
| C5U A14C C27U C33G C55G C61U | ≤ 0.5 |
| C5U A20C C24U C34G | ≤ 0.5 |
| C5U A20U C62A G67A A70G | 0.747 |
| C5U A20C C31A C34G A57G A65U | 0.593 |
| C5U A14U A21G G68C | 0.588 |
| C5U A15C A21U | ≤ 0.5 |
| C5U A21U C30G A70U | 0.651 |
| C5U A36G G52C | ≤ 0.5 |
| C5U A36U A45U | ≤ 0.5 |
| C5U A21U C33U C62U A70C | ≤ 0.5 |
| C5U A14C A15U G17A U26C A42U A45C G63C G68U | ≤ 0.5 |
| C5U A14C C31G A43U C60G | ≤ 0.5 |
| C5U A20U A36G A65U | ≤ 0.5 |

| Variant | yeast fitness |
| --- | --- |
| C5U A20G A37G G67A | ≤ 0.5 |
| C5U A21C A42G C61G | ≤ 0.5 |
| C5U A37C | 0.764 |
| C5U A21G C22G A43U | 0.533 |
| C5U A20U A40C | ≤ 0.5 |
| C5U A15U G51C C61G C62G | 0.776 |
| C5U A14U | 0.718 |
| C5U A14G | 0.77 |
| C5U A21U C30G | 0.632 |
| C5U A14C C31A A40U C60A | ≤ 0.5 |
| C5U A15U A21G C49U | ≤ 0.5 |
| C5U A21U C30G C60G A70C | ≤ 0.5 |
| C5U A15C G18A U35C A42G | ≤ 0.5 |
| C5U A14G A15U U28A C33G G41C G56A | ≤ 0.5 |
| C5U A21G C24G U28G | ≤ 0.5 |
| C5U A14G C46G A65U | ≤ 0.5 |
| C5U A21G A42U G50C | ≤ 0.5 |
| C5U A14G C24U U32G A43G C66U | ≤ 0.5 |
| C5U A21U C30G C62U | 0.57 |
| C5U A15C C34G A40U A43C C49G G50A C60U | 0.583 |
| C5U A15U C30G C33G A40G A42G A43U U54G | ≤ 0.5 |
| C5U A21G A37G G39C G44C C46A U54C A65C | ≤ 0.5 |
| C5U A21U U64A | ≤ 0.5 |
| C5U A15U C29U C31U C34U | 0.519 |

| Variant | yeast fitness |
| --- | --- |
| C5U A20G C24G U26G A37C A57G C66A | ≤ 0.5 |
| C5U A14C U35C | ≤ 0.5 |
| C5U A20G A37G | 0.524 |
| C5U A14G A36G G68C | ≤ 0.5 |
| C5U A21G C33G G38A C60A | ≤ 0.5 |
| C5U A15G A20U | 0.662 |
| C5U A20U C49A | ≤ 0.5 |
| C5U A15U C29U C31U C34U G48C G68A | ≤ 0.5 |
| C5U A14C A45C | ≤ 0.5 |
| C5U A21U C30G C66U | ≤ 0.5 |
| C5U A21U C29G G58C | ≤ 0.5 |
| C5U A20C A69U | 0.771 |
| C5U A36C A43G U54A C55G A69U | ≤ 0.5 |
| C5U A36C U54A | ≤ 0.5 |
| C5U A21G | 0.981 |
| C5U A14G G68C | 0.57 |
| C5U A20C G23C C24U C31U | ≤ 0.5 |
| C5U A20U A45U | 0.582 |
| C5U A14G C33U G50C C55U A57G | ≤ 0.5 |
| C5U A15C A36U A65C | ≤ 0.5 |
| C5U A14U C30U G39C C60A A70C | ≤ 0.5 |
| C5U A14U C27G G38C G63A | ≤ 0.5 |
| C5U A20C G68C | 0.542 |
| C5U A14G C33G A40G C60G | ≤ 0.5 |

| Variant | yeast fitness |
| --- | --- |
| C5U A15G A70U | 0.696 |
| C5U A36G A45U | 1.01 |
| C5U A20G U47C | ≤ 0.5 |
| C5U A20U C30U C46U U47G | ≤ 0.5 |
| C5U A21G G25A A42U G58A | 0.744 |
| C5U A21G C27U A69U | ≤ 0.5 |
| C5U A20U G67A A70G | 0.933 |
| C5U A36U A65U | 0.712 |
| C5U A21G C24A A42C G63A | ≤ 0.5 |
| C5U A14C C29U C33A C49U C55G | ≤ 0.5 |
| C5U A21U C30G A42G U59C C66G G68A | ≤ 0.5 |
| C5U A15U G17A G44C | ≤ 0.5 |
| C5U A21C U54C A65U | 0.643 |
| C5U A14G U28C | 0.562 |
| C5U A15C C34G A37G A65G | ≤ 0.5 |
| C5U A20U A70U | 0.842 |
| C5U A15C G58A | 0.569 |
| C5U A20C A43G | 0.658 |
| C5U A20U A36U | ≤ 0.5 |
| C5U A14U C30U G39C C60A | ≤ 0.5 |
| C5U A14C A21G C30G C34U G39A C55U | ≤ 0.5 |
| C5U A14U C31G U59A C61U | ≤ 0.5 |
| C5U A15U C29U C31U C34U U64C | ≤ 0.5 |
